ChEMBL document CHEMBL4382246, “Synthesis, biological evaluation, and molecular docking investigation of 3-amidoindoles as potent tubulin polymerization inhibitors” (Eur J Med Chem, 2019)
Active and inactive are the calls of the source. No cut-off for these calls is given here.

Key:
[1] = molecular target: T1, Tubulin alpha (Homo sapiens) (UniProt P0DPH7+P68366+Q71U36+P68363+Q9BQE3+Q6PEY2+A6NHL2+Q9NY65); assay: Disruption of alpha-tubulin in human BT549 cells at 10 uM after 6 hrs by FITC/DAPI staining-based confocal microscopic analysis; type: cell-based
In short: (§1)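 BT549 cells (2×10⁴ per well) were attached overnight on glass coverslips, then exposed to 10 or 20 µM, or to 0.1% DMSO, for 6 h. Cells were fixed in 4% paraformaldehyde, permeabilized with 0.1% Triton X-100 and blocked in 5% BSA for 60 min. Primary antibodies were α-tubulin mouse and β-tubulin rabbit monoclonals, applied overnight at 4 °C. Secondaries were FITC anti-mouse and Alexa Fluor 555 anti-rabbit, with DAPI for nuclei, and cells were imaged by laser scanning confocal microscopy.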

[2] = tested on: BT-549; assay: Cytotoxicity against human BT549 cells after 72 hrs by MTT assay; type: functional, cell-based; settings: BT-549, 72 h
In short: (§2)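 Lines kept in RPMI-1640 with 10% FBS. Cells were seeded at 2×10³ per well and allowed to attach for 24 h at 37 °C. Medium was then replaced with medium holding serial dilutions from 100 mM DMSO stocks, with 0.1% DMSO as negative control, for 72 h at 37 °C. […] IC50 was fitted from the concentration series as the mean ± SD of three independent experiments run in duplicate.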

[3] = molecular target: Tubulin (Sus scrofa) (UniProt P02554+P02550); assay: Inhibition of pig brain tubulin polymerization at 10 uM by spectrophotometric analysis relative to control
In short: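 Tubulin polymerization inhibition was measured with compounds at a final concentration of 10 µM.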

[4] = tested on: BT-549; assay: Cell cycle arrest in human BT549 cells assessed as accumulation of cells at G2/M phase at 8 uM after 24 hrs by propidium iodide staining-based flow cytometric analysis (reference value: 8.88%); type: functional
[5] = molecular target: T1, Tubulin alpha (Homo sapiens); assay: Disruption of alpha-tubulin in human BT549 cells assessed as round cell shape at 20 uM after 6 hrs by FITC/DAPI staining-based confocal microscopic analysis; in short: as §1
[6] = tested on: BT-549; assay: Cell cycle arrest in human BT549 cells assessed as accumulation of cells at G0/G1 phase at 8 uM after 24 hrs by propidium iodide staining-based flow cytometric analysis (reference value: 65.28%); type: functional
[7] = molecular target: T1, Tubulin alpha (Homo sapiens); assay: Disruption of alpha-tubulin in human BT549 cells assessed as short microtubule at 20 uM after 6 hrs by FITC/DAPI staining-based confocal microscopic analysis; type: cell-based; in short: as §1
[8] = molecular target: T2, Tubulin beta (Homo sapiens) (UniProt P68371+Q9H4B7+Q13509+P04350+Q3ZCM7+P07437+Q13885+Q9BVA1+Q9BUF5+A6NNZ2); assay: Disruption of beta-tubulin in human BT549 cells assessed as round cell shape at 20 uM after 6 hrs by FITC/DAPI staining-based confocal microscopic analysis; in short: as §1
[9] = tested on: BT-549; assay: Cell cycle arrest in human BT549 cells assessed as accumulation of cells at S phase at 4 uM after 24 hrs by propidium iodide staining-based flow cytometric analysis (reference value: 25.84%); type: functional
[10] = molecular target: T1, Tubulin alpha (Homo sapiens); assay: Disruption of alpha-tubulin in human BT549 cells assessed as loss of cellular structure at 10 uM after 6 hrs by FITC/DAPI staining-based confocal microscopic analysis; type: cell-based; in short: as §1
[11] = molecular target: T2, Tubulin beta (Homo sapiens); assay: Disruption of beta-tubulin in human BT549 cells assessed as short microtubule at 20 uM after 6 hrs by FITC/DAPI staining-based confocal microscopic analysis; type: cell-based; in short: as §1
[12] = tested on: BT-549; assay: Cell cycle arrest in human BT549 cells assessed as accumulation of cells at G0/G1 phase at 2 uM after 24 hrs by propidium iodide staining-based flow cytometric analysis (reference value: 65.28%); type: functional
[13] = tested on: T47D; assay: Cytotoxicity against human T47D cells after 72 hrs by MTT assay; type: functional, cell-based; in short: as §2
[14] = tested on: MDA-MB-231; assay: Cytotoxicity against human MDA-MB-231 cells after 72 hrs by MTT assay; type: functional, cell-based; settings: MDA-MB-231, 72 h; in short: as §2
[15] = molecular target: Tubulin (Sus scrofa, UniProt P02554+P02550); assay: Inhibition of pig brain tubulin polymerization by spectrophotometric analysis
[16] = molecular target: T2, Tubulin beta (Homo sapiens); assay: Disruption of beta-tubulin in human BT549 cells assessed as wrapped microtubule at 20 uM after 6 hrs by DAPI staining-based confocal microscopic analysis
[17] = tested on: MCF7; assay: Cytotoxicity against human MCF7 cells after 72 hrs by MTT assay; type: functional, cell-based; settings: MCF7, 72 h; in short: as §2
[18] = molecular target: T2, Tubulin beta (Homo sapiens); assay: Disruption of beta-tubulin in human BT549 cells assessed as formation of cellular rounding at 10 uM after 6 hrs by FITC/DAPI staining-based confocal microscopic analysis; type: cell-based; in short: as §1
[19] = tested on: MDA-MB-468; assay: Cytotoxicity against human MDA-MB-468 cells after 72 hrs by MTT assay; type: functional, cell-based; settings: MDA-MB-468, 72 h; in short: as §2
[20] = molecular target: T2, Tubulin beta (Homo sapiens); assay: Disruption of beta-tubulin in human BT549 cells assessed as loss of cellular structure at 10 uM after 6 hrs by FITC/DAPI staining-based confocal microscopic analysis; type: cell-based; in short: as §1
[21] = tested on: BT-549; assay: Cell cycle arrest in human BT549 cells assessed as accumulation of cells at G0/G1 phase at 4 uM after 24 hrs by propidium iodide staining-based flow cytometric analysis (reference value: 65.28%); type: functional
[22] = tested on: BT-549; assay: Cell cycle arrest in human BT549 cells after 24 hrs by propidium iodide staining-based flow cytometric analysis; type: functional
[23] = molecular target: T1, Tubulin alpha (Homo sapiens); assay: Disruption of alpha-tubulin in human BT549 cells assessed as wrapped microtubule at 20 uM after 6 hrs by FITC/DAPI staining-based confocal microscopic analysis; type: cell-based; in short: as §1
[24] = tested on: BT-549; assay: Cell cycle arrest in human BT549 cells assessed as accumulation of cells at S phase at 2 uM after 24 hrs by propidium iodide staining-based flow cytometric analysis (reference value: 25.84%); type: functional
[25] = tested on: BT-549; assay: Cell cycle arrest in human BT549 cells assessed as accumulation of cells at G2/M phase at 2 uM after 24 hrs by propidium iodide staining-based flow cytometric analysis (reference value: 8.88%); type: functional
[26] = tested on: BT-549; assay: Cell cycle arrest in human BT549 cells assessed as accumulation of cells at S phase at 8 uM after 24 hrs by propidium iodide staining-based flow cytometric analysis (reference value: 25.84%); type: functional
[27] = tested on: BT-549; assay: Cell cycle arrest in human BT549 cells assessed as accumulation of cells at G2/M phase at 4 uM after 24 hrs by propidium iodide staining-based flow cytometric analysis (reference value: 8.88%); type: functional
[28] = molecular target: T1, Tubulin alpha (Homo sapiens); assay: Disruption of alpha-tubulin in human BT549 cells assessed as formation of cellular rounding at 10 uM after 6 hrs by FITC/DAPI staining-based confocal microscopic analysis; type: cell-based; in short: as §1
[29] = tested on: Hs-578T; assay: Cytotoxicity against human Hs578T cells after 72 hrs by MTT assay; type: functional, cell-based; in short: as §2
[30] = molecular target: T2, Tubulin beta (Homo sapiens); assay: Disruption of beta-tubulin in human BT549 cells at 10 uM after 6 hrs by FITC/DAPI staining-based confocal microscopic analysis; type: cell-based; in short: as §1

Sequence of Tubulin (Sus scrofa) (P02550 whole entry, looked up): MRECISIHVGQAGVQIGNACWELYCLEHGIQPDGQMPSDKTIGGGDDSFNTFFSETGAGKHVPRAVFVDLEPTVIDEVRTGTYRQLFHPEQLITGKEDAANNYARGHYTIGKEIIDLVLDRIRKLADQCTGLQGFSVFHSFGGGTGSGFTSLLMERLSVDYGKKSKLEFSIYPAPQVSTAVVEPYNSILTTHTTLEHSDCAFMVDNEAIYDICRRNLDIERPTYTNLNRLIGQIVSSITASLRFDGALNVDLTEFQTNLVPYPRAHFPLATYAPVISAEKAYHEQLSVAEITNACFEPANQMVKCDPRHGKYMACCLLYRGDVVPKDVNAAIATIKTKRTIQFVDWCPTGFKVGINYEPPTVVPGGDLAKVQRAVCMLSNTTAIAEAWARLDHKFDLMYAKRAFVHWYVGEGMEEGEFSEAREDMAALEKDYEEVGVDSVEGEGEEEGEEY
Sequence of Tubulin (Sus scrofa) (P02554 whole entry, looked up): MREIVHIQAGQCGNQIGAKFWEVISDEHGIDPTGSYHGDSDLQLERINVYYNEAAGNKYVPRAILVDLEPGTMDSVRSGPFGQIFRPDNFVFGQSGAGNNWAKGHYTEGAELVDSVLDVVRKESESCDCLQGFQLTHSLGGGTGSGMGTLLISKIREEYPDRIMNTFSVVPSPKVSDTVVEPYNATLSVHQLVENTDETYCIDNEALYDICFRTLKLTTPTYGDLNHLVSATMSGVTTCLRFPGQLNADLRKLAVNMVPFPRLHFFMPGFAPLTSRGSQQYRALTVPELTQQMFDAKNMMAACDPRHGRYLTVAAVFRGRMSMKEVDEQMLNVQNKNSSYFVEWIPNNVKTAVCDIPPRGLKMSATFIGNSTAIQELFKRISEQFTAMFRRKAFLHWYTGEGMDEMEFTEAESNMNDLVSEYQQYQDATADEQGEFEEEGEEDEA

Activity [1]: Active
inhibition [3]: 59%
Activity [5]: Active
Activity [7]: Active
Activity [8]: Active
Activity [10]: Active
Activity [11]: Active
IC50 [15]: 9.5 µM
Activity [16]: Active
Activity [18]: Active
Activity [20]: Active
Activity [23]: Active
Activity [28]: Active
Activity [30]: Active
SMILES: COc1cc(C(=O)Nc2c(C(=O)c3ccc(Cl)cc3)[nH]c3cc(Cl)ccc23)cc(OC)c1OC
IC50 [2]: 3.17 µM
Activity [4]: 56.58%
Activity [6]: 19.76%
Activity [9]: 33.01%
Activity [12]: 32.1%
IC50 [13]: 0.04 µM
IC50 [14]: 6.43 µM
IC50 [17]: 10.9 µM
IC50 [19]: 7.92 µM
Activity [21]: 31.07%
Activity [22]: Dose-dependent effect
Activity [24]: 41.6%
Activity [25]: 26.29%
Activity [26]: 23.66%
Activity [27]: 35.92%
IC50 [29]: > 100 µM
